Assays:
[1] = test system: PBMC; assay: Inhibition of LPS-induced TNFalpha production in human PBMC preincubated for 30 mins before LPS challenge measured afterr 6 hrs by ELISA; type: functional, cell-based
How it was run: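 PBMCs from healthy donor blood, isolated over ficoll in RPMI containing EDTA and polymyxin, then resuspended in RPMI/10% FBS at 1 × 10^6 cells/mL. Compound preincubated 30 min, then LPS added (25 ng/mL final). Incubated 6 h at 37 °C, 5% CO2; supernatant TNF-α measured by ELISA.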

[2] = Volume of distribution at steady state in rat at 2 mg/kg, iv; type: ADME, organism-based; set-up: dose 2 mg/kg, route intravenous; conditions: in vivo, read-out: Vdss
How it was run: (§1)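 Some compounds were dosed as a cassette of five compounds at 2 mg/kg each, after prescreening to exclude potent CYP inhibitors (IC50 < 10 µM).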

[3] = AUC in rat at 2 mg/kg, iv; type: ADME, organism-based; set-up: dose 2 mg/kg, route intravenous; conditions: plasma; how it was run: as §1
[4] = Clearance in rat at 2 mg/kg, iv; type: ADME, organism-based; set-up: dose 2 mg/kg, route intravenous; conditions: in vivo; how it was run: as §1
[5] = molecular target: T1, Inhibitor of nuclear factor kappa-B kinase subunit alpha (Homo sapiens, UniProt O15111); assay: Inhibition of IKK1-mediated phosphorylation of GST-IkappaBalpha fusion protein afterr 60 mins by fluorescence polarization assay
T1 sequence (O15111 whole entry): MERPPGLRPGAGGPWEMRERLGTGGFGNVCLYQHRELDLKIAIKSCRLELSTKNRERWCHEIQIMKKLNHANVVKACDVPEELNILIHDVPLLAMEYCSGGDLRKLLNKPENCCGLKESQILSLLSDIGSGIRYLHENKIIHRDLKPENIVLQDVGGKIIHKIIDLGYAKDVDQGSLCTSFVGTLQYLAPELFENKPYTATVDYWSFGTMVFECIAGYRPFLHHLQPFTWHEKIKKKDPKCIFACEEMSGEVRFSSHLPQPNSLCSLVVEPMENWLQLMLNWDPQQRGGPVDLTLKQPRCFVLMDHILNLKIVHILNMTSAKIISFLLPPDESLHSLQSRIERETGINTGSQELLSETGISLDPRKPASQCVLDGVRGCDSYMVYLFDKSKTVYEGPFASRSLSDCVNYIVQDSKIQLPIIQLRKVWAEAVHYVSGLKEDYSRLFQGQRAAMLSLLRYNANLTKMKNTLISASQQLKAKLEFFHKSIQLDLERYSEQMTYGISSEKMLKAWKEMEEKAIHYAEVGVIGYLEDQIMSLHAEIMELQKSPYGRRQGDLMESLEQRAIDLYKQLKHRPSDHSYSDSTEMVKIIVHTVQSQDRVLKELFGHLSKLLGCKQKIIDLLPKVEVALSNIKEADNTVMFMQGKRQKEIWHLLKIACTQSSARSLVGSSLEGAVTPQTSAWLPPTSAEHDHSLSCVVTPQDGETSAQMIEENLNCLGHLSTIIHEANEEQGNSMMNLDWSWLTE
How it was run: (§2)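 GST-IκBα (50 µg/mL) with 20 µM ATP in 25 mM Tris-HCl pH 7.5, 7.5 mM MgCl2, 1 mM DTT, 5% glycerol, BSA; reaction started by adding IKK enzyme (IKK-2 typically 3 µg/mL final) at room temperature. Stopped after 60 min with 33 mM EDTA. Phospho-IκBα quantified by fluorescence polarization, competing with a fluorescein-labelled phosphopeptide for anti-phospho-IκBα antibody.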

[6] = Half life in rat at 2 mg/kg, iv; type: ADME, organism-based; set-up: dose 2 mg/kg, route intravenous; conditions: in vivo; how it was run: as §1
[7] = test system: Mus musculus; assay: Inhibition of LPS-induced TNFalpha release in serum of BALB/c mouse at 10 mg/kg, po administered 4 hrs before LPS challenge measured afterr 90 mins by ELISA relative to control; type: functional
How it was run: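 Female BALB/c mice, 6-8 weeks old, acclimated at least 1 week. Compound given orally in 100% PEG300 (0.1 mL) about 4 h before ip LPS (E. coli O111:B4, 0.1 mL of 10 µg/mL in PBS; 50 µg/kg). Vehicle-only controls. Blood taken 90 min after LPS; serum TNF-α by ELISA; mean ± SEM, n = 8 per group.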

[8] = Cmax in rat at 2 mg/kg, iv; type: ADME, organism-based; set-up: dose 2 mg/kg, route intravenous; conditions: in vivo; how it was run: as §1
[9] = Metabolic stability in mouse liver microsomes assessed as clearance at 3 uM after 1 hr; type: ADME, Microsome
How it was run: (§3)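 Liver microsomes (mouse, human or rat) at 1 mg/mL protein with 3 µM compound in 65 mM phosphate buffer pH 7.4 and 1 mM NADPH, 37 °C, 1 h. Samples taken at 0 and 15 min and quenched with acetonitrile. Metabolic rate calculated from parent disappearance between 0 and 15 min.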

[10] = molecular target: T2, Inhibitor of nuclear factor kappa-B kinase subunit beta (Homo sapiens, UniProt O14920); assay: Inhibition of IKK2-mediated phosphorylation of GST-IkappaBalpha fusion protein afterr 60 mins by fluorescence polarization assay; how it was run: as §2
T2 sequence (O14920 whole entry): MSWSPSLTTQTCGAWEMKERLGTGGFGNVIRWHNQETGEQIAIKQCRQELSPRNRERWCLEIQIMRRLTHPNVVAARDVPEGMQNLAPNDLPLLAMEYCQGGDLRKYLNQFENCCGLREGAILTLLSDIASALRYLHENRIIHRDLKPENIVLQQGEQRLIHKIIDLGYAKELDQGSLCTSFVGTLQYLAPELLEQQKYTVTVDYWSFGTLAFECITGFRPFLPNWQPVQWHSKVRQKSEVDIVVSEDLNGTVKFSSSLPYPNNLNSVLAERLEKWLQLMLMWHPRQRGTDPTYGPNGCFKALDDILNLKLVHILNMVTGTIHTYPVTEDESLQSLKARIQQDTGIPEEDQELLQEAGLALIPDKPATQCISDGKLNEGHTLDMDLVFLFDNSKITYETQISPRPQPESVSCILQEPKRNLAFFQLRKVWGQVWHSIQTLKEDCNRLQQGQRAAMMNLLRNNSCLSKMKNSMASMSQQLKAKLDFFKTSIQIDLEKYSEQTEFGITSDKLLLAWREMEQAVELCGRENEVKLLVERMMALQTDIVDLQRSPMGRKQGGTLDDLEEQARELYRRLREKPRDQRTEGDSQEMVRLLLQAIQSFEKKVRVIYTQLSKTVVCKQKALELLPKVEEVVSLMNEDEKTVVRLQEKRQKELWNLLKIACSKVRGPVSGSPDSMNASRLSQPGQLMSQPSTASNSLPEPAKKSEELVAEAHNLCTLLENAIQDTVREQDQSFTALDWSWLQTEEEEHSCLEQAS

[11] = test system: Liver microsomes; assay: Metabolic stability in rat liver microsomes assessed as clearance at 3 uM after 1 hr; type: ADME, Microsome; how it was run: as §3
[12] = test system: Liver microsomes; assay: Metabolic stability in human liver microsomes assessed as clearance at 3 uM after 1 hr; type: ADME, Microsome; how it was run: as §3
[13] = molecular target: Serine/threonine-protein kinase PLK1 (Homo sapiens, UniProt P53350); assay: Inhibition of Plk1
Serine/threonine-protein kinase PLK1, sequence (P53350 whole entry): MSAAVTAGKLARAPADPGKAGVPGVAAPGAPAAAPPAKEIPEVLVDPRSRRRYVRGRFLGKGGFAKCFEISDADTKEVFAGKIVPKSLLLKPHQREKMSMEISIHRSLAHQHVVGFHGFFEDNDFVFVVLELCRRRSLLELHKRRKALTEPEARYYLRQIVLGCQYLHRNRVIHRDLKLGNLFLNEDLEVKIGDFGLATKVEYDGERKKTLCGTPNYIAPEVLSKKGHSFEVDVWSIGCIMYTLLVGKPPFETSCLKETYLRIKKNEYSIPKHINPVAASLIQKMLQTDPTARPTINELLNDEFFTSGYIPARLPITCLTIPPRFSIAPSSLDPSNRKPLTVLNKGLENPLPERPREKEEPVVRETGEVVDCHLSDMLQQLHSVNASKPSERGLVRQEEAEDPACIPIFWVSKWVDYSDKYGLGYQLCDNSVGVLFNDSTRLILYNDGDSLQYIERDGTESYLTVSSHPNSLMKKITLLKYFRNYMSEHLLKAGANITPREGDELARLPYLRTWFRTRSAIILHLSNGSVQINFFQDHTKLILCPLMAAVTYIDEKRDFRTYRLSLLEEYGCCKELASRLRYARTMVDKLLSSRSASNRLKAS
How it was run: (§4)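 In-house kinase selectivity panel of 30 kinases; enzyme inhibition values reported in µM.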

[14] = molecular target: Cyclin-dependent kinase 2 (Homo sapiens, UniProt P24941); assay: Inhibition of Cdk2; how it was run: as §4
[15] = Inhibition of IGFR; how it was run: as §4
[16] = molecular target: T3, Inhibitor of nuclear factor kappa-B kinase subunit epsilon (Homo sapiens, UniProt Q14164); assay: Inhibition of IKKepsilon; how it was run: as §4
T3 sequence (Q14164 whole entry): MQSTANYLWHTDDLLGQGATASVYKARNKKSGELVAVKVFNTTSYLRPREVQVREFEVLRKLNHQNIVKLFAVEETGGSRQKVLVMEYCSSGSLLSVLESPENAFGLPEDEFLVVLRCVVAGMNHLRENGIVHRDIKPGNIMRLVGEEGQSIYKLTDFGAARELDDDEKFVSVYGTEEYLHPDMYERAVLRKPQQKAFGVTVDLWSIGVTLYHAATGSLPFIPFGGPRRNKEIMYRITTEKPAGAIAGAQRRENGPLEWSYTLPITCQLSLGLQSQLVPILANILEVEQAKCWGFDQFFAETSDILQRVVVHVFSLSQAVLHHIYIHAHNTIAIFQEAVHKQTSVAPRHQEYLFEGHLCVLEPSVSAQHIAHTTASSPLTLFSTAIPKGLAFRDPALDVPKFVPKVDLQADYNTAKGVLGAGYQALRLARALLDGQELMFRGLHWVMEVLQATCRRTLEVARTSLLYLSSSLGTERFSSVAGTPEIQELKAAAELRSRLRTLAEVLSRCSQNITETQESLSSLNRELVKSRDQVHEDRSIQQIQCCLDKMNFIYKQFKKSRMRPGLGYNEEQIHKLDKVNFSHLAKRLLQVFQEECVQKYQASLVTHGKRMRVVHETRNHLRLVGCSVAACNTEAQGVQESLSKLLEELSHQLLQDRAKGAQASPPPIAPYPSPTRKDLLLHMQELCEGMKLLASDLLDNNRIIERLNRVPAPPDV

[17] = molecular target: Proto-oncogene tyrosine-protein kinase Src (Homo sapiens, UniProt P12931); assay: Inhibition of Src; how it was run: as §4
Proto-oncogene tyrosine-protein kinase Src, sequence (P12931 2-536 limits assumed): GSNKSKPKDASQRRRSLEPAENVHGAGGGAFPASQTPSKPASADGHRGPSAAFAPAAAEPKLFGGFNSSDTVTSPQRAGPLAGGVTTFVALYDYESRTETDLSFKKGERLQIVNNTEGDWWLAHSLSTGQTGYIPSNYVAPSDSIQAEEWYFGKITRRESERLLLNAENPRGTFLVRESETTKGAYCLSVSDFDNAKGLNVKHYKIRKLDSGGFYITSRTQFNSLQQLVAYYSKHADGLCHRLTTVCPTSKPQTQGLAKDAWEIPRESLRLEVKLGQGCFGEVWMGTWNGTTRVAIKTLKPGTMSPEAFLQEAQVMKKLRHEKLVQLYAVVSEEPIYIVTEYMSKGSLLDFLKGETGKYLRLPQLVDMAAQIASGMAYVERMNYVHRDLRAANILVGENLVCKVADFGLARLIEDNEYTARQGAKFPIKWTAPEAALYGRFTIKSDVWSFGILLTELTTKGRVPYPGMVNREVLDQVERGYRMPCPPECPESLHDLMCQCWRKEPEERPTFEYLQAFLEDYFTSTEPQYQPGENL

[18] = molecular target: Tyrosine-protein kinase BTK (Homo sapiens, UniProt Q06187); assay: Inhibition of Btk; how it was run: as §4
Tyrosine-protein kinase BTK, sequence (Q06187 whole entry): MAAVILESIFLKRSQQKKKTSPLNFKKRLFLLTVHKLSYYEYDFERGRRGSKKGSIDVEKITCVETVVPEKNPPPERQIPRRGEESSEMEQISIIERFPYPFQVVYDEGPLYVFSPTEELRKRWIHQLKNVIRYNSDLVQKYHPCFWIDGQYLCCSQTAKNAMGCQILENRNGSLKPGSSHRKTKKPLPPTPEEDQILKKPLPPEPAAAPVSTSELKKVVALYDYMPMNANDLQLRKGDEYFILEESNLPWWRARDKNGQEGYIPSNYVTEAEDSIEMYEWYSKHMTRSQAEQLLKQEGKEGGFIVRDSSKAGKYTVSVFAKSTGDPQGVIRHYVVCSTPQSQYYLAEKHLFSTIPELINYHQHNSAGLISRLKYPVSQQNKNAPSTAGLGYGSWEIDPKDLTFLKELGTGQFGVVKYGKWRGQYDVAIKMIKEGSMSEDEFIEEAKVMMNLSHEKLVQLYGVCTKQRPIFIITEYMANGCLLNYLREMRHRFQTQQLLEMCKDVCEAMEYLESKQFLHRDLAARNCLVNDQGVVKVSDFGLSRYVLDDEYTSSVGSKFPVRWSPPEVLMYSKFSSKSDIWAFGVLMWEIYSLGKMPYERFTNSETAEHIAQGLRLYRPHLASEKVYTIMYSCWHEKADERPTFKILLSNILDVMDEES

[19] = molecular target: T4, Tyrosine-protein kinase ITK/TSK (Homo sapiens, UniProt Q08881); assay: Inhibition of Itk; how it was run: as §4
T4 sequence (Q08881 whole entry): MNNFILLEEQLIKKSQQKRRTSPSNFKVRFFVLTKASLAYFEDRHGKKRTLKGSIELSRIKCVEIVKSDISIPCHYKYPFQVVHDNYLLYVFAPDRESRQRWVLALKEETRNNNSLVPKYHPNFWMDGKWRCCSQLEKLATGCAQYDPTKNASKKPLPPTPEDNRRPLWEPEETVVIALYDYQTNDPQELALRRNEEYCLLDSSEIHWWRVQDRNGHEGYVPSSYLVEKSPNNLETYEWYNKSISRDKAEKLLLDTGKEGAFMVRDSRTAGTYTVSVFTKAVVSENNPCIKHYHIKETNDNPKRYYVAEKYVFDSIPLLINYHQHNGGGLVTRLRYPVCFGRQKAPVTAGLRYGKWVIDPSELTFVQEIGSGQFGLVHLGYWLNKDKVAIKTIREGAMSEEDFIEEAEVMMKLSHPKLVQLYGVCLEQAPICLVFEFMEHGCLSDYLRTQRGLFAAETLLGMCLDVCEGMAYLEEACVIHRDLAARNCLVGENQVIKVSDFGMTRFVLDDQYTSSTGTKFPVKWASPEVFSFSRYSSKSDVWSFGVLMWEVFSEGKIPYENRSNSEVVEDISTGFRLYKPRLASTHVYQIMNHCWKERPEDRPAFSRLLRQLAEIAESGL

[20] = Selectivity ratio of IC50 for IKK1 to IC50 for IKK2
How it was run: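 Buffer was 25 mM Tris-HCl pH 7.5 with 7.5 mM MgCl2, 1 mM DTT, 5% glycerol and 470 µg/mL BSA. IKK-2 was typically 3 µg/mL final. Reactions ran 60 min at room temperature, stopped with 33 mM EDTA. Phospho-IκBα was read by fluorescence-polarization competition of a fluorescein phosphopeptide for an anti-phospho antibody. Ratio = IKK1 IC50/IKK2 IC50.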

Structure (SMILES)	Vd [2] [L/kg]	AUC [3] [µM·h]	clearance [4] [mL/min/kg]	IC50 [5] [µM]	half-life [6] [min]	Cmax [8] [µM]	CL [9] [nmol/mg/min]	IC50 [10] [µM]	CL [11] [nmol/mg/min]	CL [12] [nmol/mg/min]	IC50 [13] [µM]	IC50 [14] [µM]	IC50 [15] [µM]	IC50 [16] [µM]	IC50 [17] [µM]	IC50 [18] [µM]	IC50 [19] [µM]	Ratio IC50 [20]	IC50 [1] [µM]	inhibition in vivo at 10 mg/kg [7] [%]
CNc1nc2sc(-c3cccc(CNC(=O)c4csnn4)c3)nc2c2c1ncn2C	0.2	5	3	10	36	3.9	0.23	0.016	0.14	0.16									0.082	50
CNc1nc2c(nc(-c3ccccc3)n2C)c2c1ncn2C				4.3			0.12	0.52	0.08	0.13	12	23	< 50	14	< 50	14	19		0.44	
CNc1nc2sc(-c3cccc(CNC(C)=O)c3)nc2c2c1ncn2C				1.9				0.022			< 50	31	< 50	12	< 50	17	9.1		0.35	

Further lines, with some results ahead:

Vd [2] [L/kg]	AUC [3] [µM·h]	clearance [4] [mL/min/kg]	IC50 [5] [µM]	half-life [6] [min]	Cmax [8] [µM]	CL [9] [nmol/mg/min]	IC50 [10] [µM]	CL [11] [nmol/mg/min]	CL [12] [nmol/mg/min]	IC50 [13] [µM]	IC50 [14] [µM]	IC50 [15] [µM]	IC50 [16] [µM]	IC50 [17] [µM]	IC50 [18] [µM]	IC50 [19] [µM]	Ratio IC50 [20]	Structure (SMILES)	IC50 [1] [µM]	inhibition in vivo at 10 mg/kg [7] [%]
2.8	2.8	42	3.5	72	3	0.25	0.006	0.12	0.09								580	CNc1nc2sc(-c3ccccc3)nc2c2c1ncn2C		
			0.27			0.23	0.011	0.14	0.09	< 50	16	< 50	17	< 50	23	17		CNc1nc2oc(-c3ccccc3)nc2c2c1ncn2C		

Source: ChEMBL document CHEMBL1153345, “Novel tricyclic inhibitors of IkappaB kinase” (J Med Chem, 2009)
